In ChEMBL document CHEMBL1130386, “Structure-activity relationship of newly synthesized quinoline derivatives for reversal of multidrug resistance in cancer” (1997):

System: K562
Test: MDR-reversing activity in K562/ADM cells at 1 uM concentration of [3H]-VCR (vincristine), activity expressed relative to verapamil.
Format: functional, Homo sapiens
Method in brief: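 K562/ADM cells at 1.5 × 10^6/mL in growth medium with 10 mM HEPES were incubated at 37 °C with 30 nM [3H]VCR (5.6 Ci/mmol), with or without modulator (1 µM) or verapamil. At intervals, aliquots were spun through a 4:1 silicone oil/liquid paraffin layer. Pellets were lysed overnight in 0.5 N KOH and counted by liquid scintillation. Intracellular VCR was scaled to verapamil.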

## OC(COc1cccc2ncccc12)CN1CCN(C2c3ccccc3CCc3ccccc32)CC1 (stereo unspecified)
  Activity: 371%

## OC(COc1cccc2ncccc12)CN1CCN(C2c3ccccc3COc3ccccc32)CC1 (stereo unspecified)
  Activity: 414%

## O=C(C(c1ccc(F)cc1)c1ccc(F)cc1)N1CCN(CC(O)COc2cccc3ncccc23)CC1 (stereo unspecified)
  Activity: 263%

## OC(COc1cccc2ncccc12)CN1CCN(CC(c2ccccc2)c2ccccc2)CC1 (stereo unspecified)
  Activity: 327%

## OC(COc1cccc2ncccc12)CN1CCC(=C(c2ccc(F)cc2)c2ccc(F)cc2)CC1 (stereo unspecified)
  Activity: 246%

## O=C(C1c2ccccc2Oc2ccccc21)N1CCN(CC(O)COc2cccc3ncccc23)CC1 (stereo unspecified)
  Activity: 279%

## O=C(C1c2ccccc2-c2ccccc21)N1CCN(CC(O)COc2cccc3ncccc23)CC1 (stereo unspecified)
  Activity: 213%

## OC(COc1cccc2ncccc12)CN1CCN(C(c2ccccc2)c2cccs2)CC1 (stereo unspecified)
  Activity: 428%

## OC(COc1ccccc1)CN1CCN(C(c2ccccc2)c2ccccc2)CC1 (stereo unspecified)
  Activity: 56%

## CCCCCCCCCCCCCCCCCCN1CCN(CC(O)COc2cccc3ncccc23)CC1 (stereo unspecified)
  Activity: 55%

## OC(COc1cccc2ncccc12)CN1CCN(Cc2ccccc2)CC1 (stereo unspecified)
  Activity: 123%

## OC(COc1cccc2ncccc12)CN1CCN(C(c2ccc(F)cc2)c2ccc(F)cc2)CC1 (stereo unspecified)
  Activity: 265%

## OC(COc1cccc2ncccc12)CN1CCN(C(c2ccccc2)c2ccccc2)CC1 (stereo unspecified)
  Activity: 358%

## COc1ccc(C(c2ccc(OC)cc2)N2CCN(CC(O)COc3cccc4ncccc34)CC2)cc1 (stereo unspecified)
  Activity: 260%

## O=C1C(=O)N(C2c3ccccc3CCc3ccccc32)CCN1CC(O)COc1cccc2ncccc12 (stereo unspecified)
  Activity: 81%

## OC(COc1cccc2ncccc12)CN1CCN(C2c3ccccc3-c3ccccc32)CC1 (stereo unspecified)
  Activity: 229%

## OC(CNCCC(c1ccccc1)c1ccccc1)COc1cccc2ncccc12 (stereo unspecified)
  Activity: 343%

## OC(CNCC(c1ccccc1)c1ccccc1)COc1cccc2ncccc12 (stereo unspecified)
  Activity: 117%

## CN1CCN(CC(O)COc2cccc3ncccc23)CC1 (stereo unspecified)
  Activity: 47%

## OC(COc1cccc2ncccc12)CN1CCN(C2c3ccccc3CCc3cccnc32)CC1 (stereo unspecified)
  Activity: 316%

## OC(COc1cccc2ncccc12)CN1CCN(C(c2ccccc2)c2ccc(Cl)cc2)CC1 (stereo unspecified)
  Activity: 243%

## OC(COc1cccc2ccccc12)CN1CCN(C(c2ccccc2)c2ccccc2)CC1 (stereo unspecified)
  Activity: 32%

## OC(COc1cccc2ncccc12)CN1CCNCC1 (stereo unspecified)
  Activity: 65%

## OC(COc1cccc2ncccc12)CN1CCC(=C2c3ccccc3CCc3ccccc32)CC1 (stereo unspecified)
  Activity: 374%

## OC(COc1cccc2ncccc12)CN1CCC(=C(c2ccccc2)c2ccccc2)CC1 (stereo unspecified)
  Activity: 309%

## O=C(C(c1ccccc1)c1ccccc1)N1CCN(CC(O)COc2cccc3ncccc23)CC1 (stereo unspecified) [DOFEQUIDAR]
  Activity: 381%
